Calls of active or inactive are those of the source. No cut-off for these calls is given here.

The values that follow come from ChEMBL document CHEMBL4808218, “Structural and biophysical characterization of the Burkholderia pseudomallei IspF inhibitor L-tryptophan hydroxamate” (Bioorg Med Chem Lett, 2021).

Test [1] concerns the target T1, 2-C-methyl-D-erythritol 2,4-cyclodiphosphate synthase (Burkholderia pseudomallei (strain K96243)) (UniProt Q63T71).
T1 sequence (whole entry): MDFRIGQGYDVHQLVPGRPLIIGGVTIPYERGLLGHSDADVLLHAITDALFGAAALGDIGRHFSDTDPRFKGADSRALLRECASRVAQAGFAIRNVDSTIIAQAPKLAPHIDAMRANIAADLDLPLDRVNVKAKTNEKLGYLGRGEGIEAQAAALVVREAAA
The experiment in a line: Binding affinity to Burkholderia pseudomallei IspF by STD NMR analysis.

The target in test [2] is T2, 2-C-methyl-D-erythritol 2,4-cyclodiphosphate synthase (Burkholderia pseudomallei (strain K96243), UniProt Q63T71).
T2 sequence (Q63T71 whole entry): T1 sequence (whole entry)
In words: Binding affinity to Burkholderia pseudomallei IspF at pH 7.4 measured by isothermal titration calorimetry method. The note with it: read-out: Kd(app). The method, boiled down:
(§1)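 ITC titration of BpIspF with ligand at 25 °C, run in buffer at pH 6.0, 7.4 or 8.0 as set by the line. Fits gave Kb, ΔG°, ΔH°, -TΔS° and stoichiometry. Ligand concentration was set from the tryptophan extinction coefficient. The pH 6.0/7.4 ratio compares the apparent Kd from these two runs.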
(In general: In ITC the heat of successive injections is recorded.)

For test [3], the target named is T1, 2-C-methyl-D-erythritol 2,4-cyclodiphosphate synthase (Burkholderia pseudomallei (strain K96243)). The experiment in a line: Binding affinity to Burkholderia pseudomallei IspF assessed as change in enthalpy at pH 7.4 measured by isothermal titration calorimetry method. The method in brief:
as §1

Test [4] has the same target. In words: Binding affinity to Burkholderia pseudomallei IspF assessed as change in free energy at pH 7.4 measured by isothermal titration calorimetry method. The method, boiled down:
as §1

Test [5] has the same target. The experiment in a line: Binding affinity to Burkholderia pseudomallei IspF assessed as change in entropy at pH 7.4 measured by isothermal titration calorimetry method. The method, boiled down: as §1
Test [6] shares this target. In words: Ratio of apparent Kd for Burkholderia pseudomallei IspF at pH 6 to apparent Kd for Burkholderia pseudomallei IspF at pH 7.4. The method in brief:
as §1

For test [7] the target is unchanged. In words: Binding affinity to Burkholderia pseudomallei IspF assessed as change in entropy at pH 6 measured by isothermal titration calorimetry method. The method, boiled down:
as §1

For test [8], the target named is T3, 2-C-methyl-D-erythritol 2,4-cyclodiphosphate synthase (Escherichia coli (strain K12), UniProt P62617).
T3 sequence (P62617 whole entry): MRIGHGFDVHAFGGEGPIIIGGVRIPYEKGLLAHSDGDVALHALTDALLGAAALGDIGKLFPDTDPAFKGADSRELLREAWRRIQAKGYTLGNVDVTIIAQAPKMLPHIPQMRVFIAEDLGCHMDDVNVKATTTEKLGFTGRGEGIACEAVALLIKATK
In words: Binding affinity to Escherichia coli IspF at pH 7.4 measured by isothermal titration calorimetry method. As to conditions: read-out: Kd(app).

Test [9] concerns the target T1, 2-C-methyl-D-erythritol 2,4-cyclodiphosphate synthase (Burkholderia pseudomallei (strain K96243)). In words: Binding affinity to Burkholderia pseudomallei IspF assessed as change in enthalpy at pH 6 measured by isothermal titration calorimetry method. The method in brief:
as §1

Test [10] deals with T2, 2-C-methyl-D-erythritol 2,4-cyclodiphosphate synthase. In words: Binding affinity to Burkholderia pseudomallei IspF at pH 6 measured by isothermal titration calorimetry method. As to conditions: read-out: Kd(app). The method in brief: as §1
Test [11] concerns the target T1, 2-C-methyl-D-erythritol 2,4-cyclodiphosphate synthase (Burkholderia pseudomallei (strain K96243)). In words: Binding affinity to Burkholderia pseudomallei IspF assessed as change in enthalpy at pH 8 measured by isothermal titration calorimetry method. The method in brief:
as §1

For test [12] the target is unchanged. The experiment in a line: Binding affinity to Burkholderia pseudomallei IspF assessed as change in entropy at pH 8 measured by isothermal titration calorimetry method. The method in brief: as §1
Test [13] deals with T4, 2-C-methyl-D-erythritol 2,4-cyclodiphosphate synthase (Escherichia coli (strain K12)) (UniProt P62617).
T4 sequence (whole entry): T3 sequence (P62617 whole entry)
In words: Binding affinity to Escherichia coli IspF assessed as change in free energy at pH 7.4 measured by isothermal titration calorimetry method.

In test [14] the target is T1, 2-C-methyl-D-erythritol 2,4-cyclodiphosphate synthase (Burkholderia pseudomallei (strain K96243)). The experiment in a line: Binding affinity to Burkholderia pseudomallei IspF assessed as change in free energy at pH 6 measured by isothermal titration calorimetry method. The method, boiled down: as §1
Test [15] shares this target. In words: Binding affinity to Burkholderia pseudomallei IspF assessed as change in free energy at pH 8 measured by isothermal titration calorimetry method. The method in brief: as §1
In test [16] the target is T2, 2-C-methyl-D-erythritol 2,4-cyclodiphosphate synthase. In words: Binding affinity to Burkholderia pseudomallei IspF at pH 8 measured by isothermal titration calorimetry method. As to conditions: read-out: Kd(app). The method, boiled down:
as §1

As for `CC(C)=CCC/C(C)=C/COP(=O)(O)OP(=O)(O)O`, the outcome in test [1] was inactive.

Regarding `N[C@H](Cc1c[nH]c2ccccc12)C(=O)O` [D-TRYPTOPHAN], in test [2], the Kd was greater than 1000 µM.

For the molecule `N[C@H](Cc1c[nH]c2ccccc12)C(=O)NO`, the deltaH in test [3] was -6.65 kcal/mol. In addition, the deltaG in test [4] is -5.7 kcal/mol. Also, in test [5], the -TdeltaS worked out at 0.9 kcal/mol. Besides, the Kd in test [2] stood at 64 µM.

Consider `N[C@@H](Cc1c[nH]c2ccccc12)C(=O)NO`, for which, in test [6], the Ratio is 25. Besides, the -TdeltaS in [7] is -5.2 kcal/mol; in test [12], 2 kcal/mol. Also, the deltaG is -6.1 kcal/mol in test [4], -6.4 kcal/mol in test [13], -4.19 kcal/mol in test [14] and -6.29 kcal/mol in test [15]. For the same molecule, the Kd in test [8] was 22 µM; in [10], 848 µM; in test [2], 36 µM; in test [16] it was 24 µM. Besides, the deltaH was 1.1 kcal/mol in test [9] and -8.3 kcal/mol in [11]. Further, in [1], the result was Active.

Regarding `N[C@@H](Cc1c[nH]c2ccccc12)C(=O)O` [TRYPTOPHAN], in test [2], the Kd was greater than 1000 µM.
